Experiment [1] concerns L1210. The experiment can be described thus: Antiproliferative activity against mouse L1210 cells after 2 days. Format: functional, cell-based. The note with it: L1210, 48 h. In outline: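 Cells were seeded at 300,000–500,000 cells/mL and mixed 1:1 with compound dilutions. They were incubated at 37 °C for two days and counted with a Coulter counter. IC50 is the concentration that inhibits proliferation by 50%, given as mean ± SE from dose–response curves of at least three independent experiments.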

Experiment [2] deals with FM3A. Briefly: Antiproliferative activity against mouse FM3A cells after 2 days. Type of experiment: functional, cell-based. The following applies: 48 h.
Experiment [3] is described as follows: Inhibition of bovine brain tubulin polymerization for 20 mins by turbidimetry. Details: species or system Bos taurus. In outline: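 Purified bovine brain tubulin (10 μM) preincubated with varying compound concentrations in glutamate buffer at 30 °C, cooled to 0 °C, GTP added, then warmed to 30 °C in a recording spectrophotometer.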
For experiment [4], the species on record is Bos taurus. The experiment can be described thus: Displacement of [3H]colchicine from bovine brain tubulin at 1 uM. In outline:
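Purified bovine brain tubulin (1 μM) was incubated with 5 μM [3H]colchicine and 1 μM test compound. The read-out is percent inhibition of radiolabelled colchicine binding.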
Background: Displacement assays read how much labelled ligand stays bound in the presence of the test substance.

Experiment [5] deals with K562. Briefly: Cell cycle arrest in human K-562 cells assessed as accumulation at S phase at 68 nM after 24 hrs by flow cytometry. Format: functional. For orientation: In flow cytometry, cells or beads pass a laser one at a time.
In experiment [6] the test system is K562. The experiment can be described thus: Cell cycle arrest in human K-562 cells assessed as accumulation at G0/G1 phase at 68 nM after 24 hrs by flow cytometry. Format: functional.
In experiment [7] the test system is K562. Briefly: Cell cycle arrest in human K-562 cells assessed as accumulation at G2/M phase at 68 nM after 24 hrs by flow cytometry. Format: functional.
In experiment [8] the test system is K562. The experiment can be described thus: Cell cycle arrest in human K-562 cells assessed as accumulation at sub G0/G1 phase at 68 nM after 24 hrs by flow cytometry. Type of experiment: functional.
For experiment [9], the system named is K562. Briefly: Cytotoxicity against human K-562 after 24 hrs. The following applies: K562, 24 h. Format: functional, cell-based.
In experiment [10] the test system is K562. The experiment can be described thus: Cell cycle arrest in human K-562 cells assessed as accumulation at G0/G1 phase at 400 nM after 24 hrs by flow cytometry. Format: functional.
Experiment [11] has as its system K562. Briefly: Cell cycle arrest in human K-562 cells assessed as accumulation at S phase at 400 nM after 24 hrs by flow cytometry. Format: functional.
The test system of experiment [12] is K562. The experiment can be described thus: Cell cycle arrest in human K-562 cells assessed as accumulation at G2/M phase at 400 nM after 24 hrs by flow cytometry. Format: functional.
The subject of experiment [13] is K562. The experiment can be described thus: Cell cycle arrest in human K-562 cells assessed as accumulation at sub G0/G1 phase at 400 nM after 24 hrs by flow cytometry. Format: functional.
Experiment [14] has as its system K562. The experiment can be described thus: Cell cycle arrest in human K-562 cells assessed as accumulation at G0/G1 phase at 212 nM after 24 hrs by flow cytometry. Type of experiment: functional. In outline:
(§1)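 K562 cells exposed 24 h to compound, then washed once in ice-cold PBS. Resuspended at 1 × 10⁶ per mL in hypotonic propidium iodide 50 μg/mL with 0.1% sodium citrate and 0.03% (v/v) nonidet P-40, 30 min. Fluorescence read by flow cytometry as a single-parameter histogram. Sub-G0-G1, G0-G1, S and G2-M fractions compared with untreated control.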

Experiment [15] deals with K562. The experiment can be described thus: Cell cycle arrest in human K-562 cells assessed as accumulation at S phase at 212 nM after 24 hrs by flow cytometry. Type of experiment: functional. In outline:
as §1

In experiment [16] the test system is K562. Briefly: Cell cycle arrest in human K-562 cells assessed as accumulation at G2/M phase at 212 nM after 24 hrs by flow cytometry. Format: functional. In outline:
as §1

For experiment [17], the system named is K562. The experiment can be described thus: Cell cycle arrest in human K-562 cells assessed as accumulation at sub G0/G1 phase at 212 nM after 24 hrs by flow cytometry. Format: functional. In outline: as §1
The nature of experiment [18]: Antiproliferative activity against human Molt4/C8 cells after 3 days. The following applies: MOLT-4, 72 h.
Experiment [19] concerns K562. The experiment can be described thus: Cell cycle arrest in human K-562 cells assessed as accumulation at G0/G1 phase at 120 nM after 24 hrs by flow cytometry. Type of experiment: functional.
Experiment [20] has as its system K562. Briefly: Cell cycle arrest in human K-562 cells assessed as accumulation at S phase at 120 nM after 24 hrs by flow cytometry. Format: functional.
Experiment [21] relates to K562. Briefly: Cell cycle arrest in human K-562 cells assessed as accumulation at G2/M phase at 120 nM after 24 hrs by flow cytometry. Type of experiment: functional.
Experiment [22] relates to K562. The experiment can be described thus: Cell cycle arrest in human K-562 cells assessed as accumulation at sub G0/G1 phase at 120 nM after 24 hrs by flow cytometry. Type of experiment: functional.
Experiment [23] has as its system K562. Briefly: Cell cycle arrest in human K-562 cells assessed as accumulation at G0/G1 phase at 115 nM after 24 hrs by flow cytometry. Format: functional. In outline:
as §1

Experiment [24] relates to K562. Briefly: Cell cycle arrest in human K-562 cells assessed as accumulation at S phase at 115 nM after 24 hrs by flow cytometry. Type of experiment: functional. Summed up:
as §1

Experiment [25] has as its system K562. The experiment can be described thus: Cell cycle arrest in human K-562 cells assessed as accumulation at G2/M phase at 115 nM after 24 hrs by flow cytometry. Format: functional. In outline: as §1
Experiment [26] relates to K562. The experiment can be described thus: Cell cycle arrest in human K-562 cells assessed as accumulation at sub G0/G1 phase at 115 nM after 24 hrs by flow cytometry. Format: functional. In outline:
as §1

Experiment [27] deals with K562. Briefly: Cell cycle arrest in human K-562 cells assessed as accumulation at G0/G1 phase at 85 nM after 24 hrs by flow cytometry. Format: functional.
Experiment [28] deals with K562. The experiment can be described thus: Cell cycle arrest in human K-562 cells assessed as accumulation at S phase at 85 nM after 24 hrs by flow cytometry. Type of experiment: functional.
For experiment [29], the system named is K562. The experiment can be described thus: Cell cycle arrest in human K-562 cells assessed as accumulation at G2/M phase at 85 nM after 24 hrs by flow cytometry. Type of experiment: functional.
Experiment [30] has as its system K562. Briefly: Cell cycle arrest in human K-562 cells assessed as accumulation at sub G0/G1 phase at 85 nM after 24 hrs by flow cytometry. Format: functional.

The structures appear in SMILES notation.

The IC50 is the concentration at which inhibition is half-maximal. As for `COc1cc(C(=O)c2oc3ccccc3c2N)cc(OC)c1OC`, the 50% inhibitory concentration (IC50) in experiment [1] and in experiment [2] was > 10 µM each time.
Regarding `COc1cc(C(=O)c2oc3cccc(OC)c3c2N)cc(OC)c1OC`, the figures for the IC50 in experiment [1] and in [2] were 7.5 µM and 7.9 µM, respectively.
For the compound `COc1ccc2c(N)c(C(=O)c3cc(OC)c(OC)c(OC)c3)sc2c1`, the IC50 in experiment [1] turned out to be 0.039 µM; in experiment [2], 0.046 µM; in experiment [3], 1.3 µM. Moreover, the Activity in experiment [4] turned out to be 60%.
`COc1ccc2oc(C(=O)c3cc(OC)c(OC)c(OC)c3)c(N)c2c1`: the IC50 in experiment [1] and in experiment [2] was > 10 µM throughout.
Regarding `COc1ccc2c(N(C)C)c(C(=O)c3cc(OC)c(OC)c(OC)c3)oc2c1`, the values for the IC50 in [1], in [2] and in experiment [3] were 0.065 µM, 0.059 µM and 0.9 µM, respectively. Moreover, the Activity in experiment [4] was 76%; in [5], 32%; in [6] it was 38%; in experiment [7] it was 30%; in [8], 13%.
As to `COc1cc(C(=O)c2oc3c(OC)cccc3c2N(C)C)cc(OC)c1OC`, the IC50 in [1] is 1.1 µM; in experiment [2] it was 1.2 µM.
Take `COc1cc(C(=O)c2oc3ccccc3c2N(C)C)cc(OC)c1OC`: the IC50 in experiment [1] was > 10 µM; in experiment [2], 8.8 µM.
As to `COc1ccc2oc(C(=O)c3cc(OC)c(OC)c(OC)c3)c(N(C)C)c2c1`, the IC50 in experiment [1] is 1.4 µM; in [2], 1.2 µM.
As for `COc1ccc2c(N)c(C(=O)c3cc(OC)c(OC)c(OC)c3)[nH]c2c1`, in experiment [3], the half-maximal inhibitory concentration (IC50) is > 40 µM.
With `COc1ccc2c(NC(=O)CCl)c(C(=O)c3cc(OC)c(OC)c(OC)c3)oc2c1`, the IC50 worked out at 1.1 µM in experiment [1], 1.1 µM in [2], 2 µM in experiment [3] and 0.4 µM in experiment [9]. Further, the Activity in experiment [4] came out at 47%; in [10], 23%; in [11] it was 44%; in [12], 33%; in [13] it was 13%.
`COc1ccc2c(NC(=O)CBr)c(C(=O)c3cc(OC)c(OC)c(OC)c3)oc2c1`: the IC50 in [1] amounted to 0.48 µM; in experiment [2], 0.56 µM; in [3], 2.3 µM. The Activity is on record as 6% in experiment [14], 27% in [15], 67% in [16] and 15% in [17].
As to `COc1cc(C(=O)c2oc3c(OC)cccc3c2N)cc(OC)c1OC`, the IC50 in experiment [1] and in [2] was > 10 µM throughout.
In [3], `COc1ccc2c(N)c(C(=O)c3cc(OC)c(OC)c(OC)c3)n(C)c2c1` displayed a 50% inhibitory concentration (IC50) of 4.6 µM.
As for `COc1cc(C(=O)c2oc3cccc(OC)c3c2N(C)C)cc(OC)c1OC`, the IC50 in [1], in experiment [2] and in [18] was > 10 µM each time.
Consider `COc1ccc2c(N)c(C(=O)c3cc(OC)c(OC)c(OC)c3)oc2c1`, for which the concentration for half-maximal inhibition (IC50) in experiment [1] was determined as 0.43 µM; in experiment [2], 0.28 µM; in experiment [3], 1.1 µM; in experiment [9], 0.12 µM. The Activity is 73% in [4]; 11% in experiment [19]; 45% in [20]; 44% in experiment [21]; 15% in experiment [22].
As to `COc1ccc2c(NC(=O)CI)c(C(=O)c3cc(OC)c(OC)c(OC)c3)oc2c1`, the IC50 in [1] was found to be 0.17 µM; in experiment [2] it was 0.26 µM; in experiment [3], 1.8 µM. For the same compound, the Activity in [4] amounted to 54%; in experiment [23], 23%; in [24], 56%; in experiment [25], 21%; in experiment [26] it was 33%.
Turning to `COc1ccc2c(NC(C)=O)c(C(=O)c3cc(OC)c(OC)c(OC)c3)oc2c1`, the half-inhibitory concentration (IC50) in experiment [1] came out at 0.094 µM; in [2], 0.1 µM; in experiment [3], 1.6 µM; in experiment [9], 0.085 µM. The Activity in [4] came out at 51%; in experiment [27], 27%; in experiment [28], 36%; in [29] it was 37%; in [30] it was 12%.

(Values after ChEMBL document CHEMBL1144178, “Synthesis and biological evaluation of 2-(3',4',5'-trimethoxybenzoyl)-3-N,N-dimethylamino benzo[b]furan derivatives as inhibitors of tubulin polymerization” (Bioorg Med Chem, 2008).)
